Data published in ChEMBL document CHEMBL1147746, “Structure-activity relationship studies of novel benzophenones leading to the discovery of a potent, next generation HIV nonnucleoside reverse transcriptase inhibitor” (J Med Chem, 2006).

Key:
Format in all cases: functional, organism-based
[1] = system: Human immunodeficiency virus 1; experiment: Antiviral activity against HIV1 K103N mutant using HeLa MAGI assay; details: Human immunodeficiency virus 1, K103N
Outline: (§1)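 HeLa CD4-LTR-β-gal cells infected with isogenic recombinant HIV-1 built on the HxB2 backbone and carrying the RT mutation (K103N, V106A or Y181C). Infection was read by a chemiluminescent β-galactosidase signal 3 days after infection. The IC50 is the concentration giving 50% inhibition of the signal relative to untreated controls. Cytotoxicity was run in parallel by CellTiter96; highest concentration mostly 0.5 µM.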

[2] = system: Human immunodeficiency virus 1; experiment: Antiviral activity against HIV1 Y181C mutant using HeLa MAGI assay; details: Human immunodeficiency virus 1, Y181C; outline: as §1
[3] = system: Human immunodeficiency virus 1; experiment: Antiviral activity against HIV1 V106A mutant using HeLa MAGI assay; details: Human immunodeficiency virus 1, V106A; outline: as §1
[4] = system: Human immunodeficiency virus 1; experiment: Antiviral activity against HIV1 3B in MT4 cells; details: Human immunodeficiency virus 1, 3B
Outline: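 MT4 T-cell line infected with HIV-1 IIIB (from H9/HTLV-IIIB supernatants) at 100× the inoculum giving 50% growth reduction; incubated 5 days with a range of compound concentrations. Virus cytopathic effect read by MTS staining; IC50 taken as mean of one triplicate experiment. Cytotoxicity measured in parallel on uninfected cells.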

[5] = system: Human immunodeficiency virus 1; experiment: Antiviral activity against HIV1 HxB2 using HeLa MAGI assay; details: Human immunodeficiency virus 1, HxB2
Outline: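 HeLa CD4-LTR-β-gal cells infected with HxB2 (from molecular clone pHxB2-D) or isogenic RT mutants; HIV-LTR-driven β-galactosidase quantified with chemiluminescent substrate 3 days post-infection. IC50 is the concentration inhibiting 50% of signal relative to untreated controls. Cytotoxicity measured in parallel by CellTiter96.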

| Structure (SMILES) | IC50 [1] | IC50 [2] | IC50 [3] | IC50 [4] | IC50 [5] |
| --- | --- | --- | --- | --- | --- |
| O=C1Nc2ccc(Cl)cc2C(C#CC2CC2)(C(F)(F)F)O1 (single isomer, unassigned) [EFAVIRENZ] | 25 nM | 1.6 nM | 1.8 nM |  |  |
| Cc1cc(NCCCN2CCCC2)ccc1NC(=O)COc1ccc(Cl)cc1C(=O)c1cc(F)cc(F)c1 | 109 nM |  |  | 18 nM |  |
| CCN(CC)CCCNc1ccc(NC(=O)COc2ccc(Cl)cc2C(=O)c2cc(F)cc(F)c2)c(C)c1 | 96 nM |  |  | 41 nM |  |
| COc1ccc(NC(=O)COc2ccc(Cl)cc2C(=O)c2cc(F)cc(F)c2)cn1 | 72 nM |  |  |  |  |
| Cc1cc(S(N)(=O)=O)ccc1NC(=O)COc1ccc(Cl)cc1C(=O)c1cc(C#N)cc(C(F)(F)F)c1 | 1.1 nM | 2 nM | 5.6 nM |  |  |
| Cc1cc(NCCCn2ccnc2)ccc1NC(=O)COc1ccc(Cl)cc1C(=O)c1cc(F)cc(F)c1 | 158 nM |  |  | 37 nM |  |
| Cc1nc(S(N)(=O)=O)ccc1NC(=O)COc1ccc(Cl)cc1C(=O)c1cc(Cl)cc(C#N)c1 | 3 nM | 3 nM | 7 nM |  |  |
| Cc1cc(NC(=O)CCN2CCOCC2)ccc1NC(=O)COc1ccc(Cl)cc1C(=O)c1cc(F)cc(F)c1 | 9 nM |  |  | 5 nM |  |
| Cc1cc(S(N)(=O)=O)ncc1NC(=O)COc1ccc(Cl)cc1C(=O)c1cc(Cl)cc(C#N)c1 | 5 nM | 2 nM | 10 nM |  |  |
| Cc1cc(N2CC[S+]([O-])CC2)ccc1NC(=O)COc1ccc(Cl)cc1C(=O)c1ccc(C#N)cc1 | 44 nM | 355 nM | 1400 nM |  |  |
| COc1cc(OC)cc(C(=O)c2cc(Cl)ccc2OCC(=O)Nc2ccc(S(N)(=O)=O)cc2C)c1 | 370 nM | 13 nM | 500 nM |  |  |
| Cc1cc(S(N)(=O)=O)ccc1NC(=O)COc1ccc(Cl)cc1C(=O)c1cc(F)cc(C(F)(F)F)c1 | 2 nM | 2.9 nM | 10.5 nM | 1 nM | 1.4 nM |
| CNS(=O)(=O)c1ccc(NC(=O)COc2ccc(Cl)cc2C(=O)c2cc(F)cc(C(F)(F)F)c2)c(C)c1 | 2 nM |  |  | 8 nM | 3 nM |
| Cc1cc(N2CC[S+]([O-])CC2)ccc1NC(=O)COc1ccc(Cl)cc1C(=O)c1ccccc1C#N | 155 nM | 700 nM | 2000 nM |  |  |
| Cc1ccnc2c1NC(=O)c1cccnc1N2C1CC1 [NEVIRAPINE] | 5800 nM | 10300 nM | 8200 nM |  |  |
| Cc1cc(S(=O)(=O)N(C)C)ccc1NC(=O)COc1ccc(Cl)cc1C(=O)c1cc(F)cc(C(F)(F)F)c1 | 6 nM |  |  | 10 nM | 8 nM |
| Cc1cc(S(N)(=O)=O)ccc1NC(=O)COc1ccc(Cl)cc1C(=O)c1cc(Br)cc(C(F)(F)F)c1 | 93 nM | 290 nM | 18 nM |  |  |

| Structure (SMILES) | IC50 [1] | IC50 [2] | IC50 [3] | IC50 [4] | IC50 [5] |
| --- | --- | --- | --- | --- | --- |
| Cc1cc(C#N)cc(C(=O)c2cc(Cl)ccc2OCC(=O)Nc2cnc(S(N)(=O)=O)cc2C)c1 | 7 nM | 4 nM | 2 nM |  |  |
| Cc1cc(C#N)cc(C(=O)c2cc(Cl)ccc2OCC(=O)Nc2ncc(S(N)(=O)=O)cc2C)c1 | 93 nM |  |  |  |  |
| Cc1ccccc1NC(=O)COc1ccc(Cl)cc1C(=O)c1cc(F)cc(F)c1 | 38 nM | 25 nM |  | 25 nM | 8 nM |
| Cc1cc(S(N)(=O)=O)ccc1NC(=O)COc1ccc(Cl)cc1C(=O)c1cc(Cl)cc(Br)c1 | 6.1 nM | 6.9 nM | 13 nM |  |  |
| Cc1cc(S(N)(=O)=O)ccc1NC(=O)COc1ccc(Cl)cc1C(=O)c1cccc(C#N)c1 | 1.5 nM | 1.5 nM | 30 nM |  |  |
| Cc1cc(C)cc(C(=O)c2cc(Cl)ccc2OCC(=O)Nc2ccc(S(N)(=O)=O)cc2C)c1 | 3.3 nM | 3 nM | 4.2 nM |  |  |
| O=C(COc1ccc(Cl)cc1C(=O)c1cc(F)cc(F)c1)Nc1ccc(Cl)nc1 | 67 nM |  |  |  |  |
| Cc1cc(S(N)(=O)=O)ccc1NC(=O)COc1ccc(Cl)cc1C(=O)c1cc(Cl)cc(C#N)c1 | 1 nM | 0.7 nM | 3.4 nM |  |  |
| Cc1cc(Cl)cc(C(=O)c2cc(Cl)ccc2OCC(=O)Nc2ccc(S(N)(=O)=O)cc2C)c1 | 3.6 nM | 3.3 nM | 9.4 nM |  |  |
| Cc1cc(S(N)(=O)=O)ccc1NC(=O)COc1ccc(Cl)cc1C(=O)c1cc(N)cc(C#N)c1 | 140 nM | 450 nM | 18 nM |  |  |
| Cc1cc(OCCCNC(N)=O)ccc1NC(=O)COc1ccc(Cl)cc1C(=O)c1cc(F)cc(C(F)(F)F)c1 | 4 nM | 10 nM |  | 6 nM | 4 nM |
| Cc1cc(C#N)cc(C(=O)c2cc(Cl)ccc2OCC(=O)Nc2ccc(S(N)(=O)=O)nc2C)c1 | 6 nM | 4 nM | 3 nM |  |  |
| Cc1cc(OCCCS(N)(=O)=O)ccc1NC(=O)COc1ccc(Cl)cc1C(=O)c1cc(F)cc(C(F)(F)F)c1 | 4 nM | 6 nM |  | 7 nM | 3 nM |
| Cc1cc(N2CC[S+]([O-])CC2)ccc1NC(=O)COc1ccc(Cl)cc1C(=O)c1cccc(C#N)c1 | 5 nM | 6 nM |  |  |  |
| Cc1cc(N2CC[S+]([O-])CC2)ccc1NC(=O)COc1ccc(Cl)cc1C(=O)c1ccccc1 | 100 nM | 150 nM | 1400 nM |  |  |
| Cc1cc(C#N)cc(C(=O)c2cc(Cl)ccc2OCC(=O)Nc2ccc(S(N)(=O)=O)cc2C)c1 | 0.9 nM | 1.9 nM | 1.4 nM |  |  |
